Screens from PubChem BioAssay.
Rows were chosen to be rich in hits. Some 2.6% of all compounds tested hit in one or more screens of this group.
STEP block – inhibitors of human striatal-enriched phosphatase STEP; P54829; recombinant STEP, OMFP fluorogenic substrate, fluorescence; inhibition, % at 20 µM; 0.25% of 360,000 active;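 active means inhibition at 20 µM, scaled per plate between control wells, above about 37%, limit read from the data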
Target sequence (P54829 whole entry, looked up): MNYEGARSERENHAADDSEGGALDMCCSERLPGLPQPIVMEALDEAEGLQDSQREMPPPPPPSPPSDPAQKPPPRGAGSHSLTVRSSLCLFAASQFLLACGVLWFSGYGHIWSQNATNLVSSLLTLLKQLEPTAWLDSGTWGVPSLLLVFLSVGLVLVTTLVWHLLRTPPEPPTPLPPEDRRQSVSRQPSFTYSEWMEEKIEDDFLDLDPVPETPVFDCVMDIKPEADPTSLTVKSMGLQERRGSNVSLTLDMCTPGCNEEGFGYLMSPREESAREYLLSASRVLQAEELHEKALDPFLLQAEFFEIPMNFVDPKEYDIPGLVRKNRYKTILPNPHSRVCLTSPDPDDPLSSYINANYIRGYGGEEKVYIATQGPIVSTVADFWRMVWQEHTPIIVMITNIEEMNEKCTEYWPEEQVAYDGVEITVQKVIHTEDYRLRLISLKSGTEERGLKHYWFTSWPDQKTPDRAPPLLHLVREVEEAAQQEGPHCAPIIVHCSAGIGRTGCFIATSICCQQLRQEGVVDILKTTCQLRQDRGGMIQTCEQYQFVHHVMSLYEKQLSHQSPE
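System: STEP (striatal-enriched tyrosine phosphatase) enzyme, cell-free; medium: Bis-Tris pH 6.0 buffer with DTT, detergent; dosing: 20 µM, 1% DMSO; times: reaction 20 min, ambient temperature; detection: fluorescence, 480/540 nm; read-out basis: normalized % inhibition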
rCAG RNA binder – binds r(CAG) RNA repeats | r(CAG) RNA repeat, TO-PRO-1 dye displacement fluorescence | inhibition, % at 3 µM | 1.3% of 370,000 active | AID 651821;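 active means inhibition above the plate cutoff, the mean of all test compounds on that plate plus 3 SD, cut at about 35% in these data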;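 further: higher means more dye released from RNA so lower well fluorescence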
LMPTP inh – LMPTP (human) inhibition; inhibition, % at 20 µM; recombinant LMPTP-A, OMFP fluorogenic substrate, fluorescence intensity; P24666; 0.22% of 360,000 active; AID 651560;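 active means compounds that cut the enzyme signal by at least half of the control window in the single-dose screen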
Target sequence (P24666 whole entry, looked up): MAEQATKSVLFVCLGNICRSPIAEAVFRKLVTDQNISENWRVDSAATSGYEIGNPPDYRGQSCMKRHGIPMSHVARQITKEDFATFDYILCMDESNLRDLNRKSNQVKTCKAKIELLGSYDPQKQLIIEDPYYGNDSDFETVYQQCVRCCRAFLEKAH
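test system = LMPTP-A | amount = 0.625 nM LMPTP-A final | reagent = fluorogenic phosphatase substrate OMFP at 400 µM final | incubation = 50 min at room temperature | benchmarks = no-enzyme low control, uninhibited high control | medium = Bis-Tris pH 6.0, DTT, detergent | signal = fluorescence intensity of OMFP turnover product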
Scp1 inh – inhibitors of human Scp-1 phosphatase | Q9GZU7 | Recombinant Scp1, phosphopeptide, malachite green phosphate absorbance | inhibition, % at 20 µM | 0.88% of 340,000 active;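 active means inhibition above about 50% at 20 µM, limit read from the data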
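Assay system: SCP-1 catalytic fragment, aa 76-261 | Buffer or medium: Tris acetate buffer pH 5.5 with MgCl2 and Tween-20 | Compound: One concentration, 20 µM, with 1.0% DMSO | Also added: Phospho 17-mer peptide substrate | Signal: Absorbance at 630 nm | Incubation: 45 min enzyme reaction at room temperature | Measure: % inhibition of SCP-1 phosphate liberation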
NadD inh – inhibitors of Staphylococcus aureus NadD. purified NadD enzyme, colorimetric absorbance read-out. inhibition, % at 20 µM. 0.78% of 360,000 active. AID 602399; in the data active means inhibition above about 26%
Of the large screens only hits and unclear results are named; the others gave an inactive call; ! = not confirmed by another sample.

O=C(O)CCCC(=O)Nc1cccc(C(=O)Nc2ccccc2C(=O)O)c1	none
CCOC(=O)C1Nc2ccc(Br)cc2C2C=CCC12 (stereo not drawn)	rCAG RNA binder 62.9
CC(C)c1ccc(NC(=O)CSc2nnc(-c3ccco3)n2C)cc1	none (no result: STEP block, LMPTP inh, Scp1 inh, NadD inh)
Nc1ccc2c(c1)C(=O)C(=O)c1ccccc1-2	STEP block 58.7
Cc1cc(N2C(=O)C(O)=C(C(=O)c3cc4ccccc4o3)C2c2ccc([N+](=O)[O-])cc2)no1 (stereo not drawn)	rCAG RNA binder 45.5
C/C(=N\Nc1ccc(C(=O)c2c(C)cc3ccccn23)cc1[N+](=O)[O-])c1ccc(O)cc1	NadD inh 36
Cc1ccc(S(=O)(=O)NC2=C(N3CCN(c4ccccc4F)CC3)C(=O)c3ccccc3C2=O)cc1	NadD inh 33.9!
CCC(Sc1nc(C)cc(=O)[nH]1)C(=O)Nc1sc2c(c1C#N)CCCC2 (stereo not drawn)	rCAG RNA binder 54.9
O=C(N/N=C/c1ccc(O)c(Br)c1)c1cc2c(ccc3ccccc32)o1	NadD inh 50.2
CN(C(=S)NC(=O)c1ccc(Cl)cc1)C1CCCCC1	LMPTP inh 72.4, Scp1 inh 69.9
COc1cccc(-c2nnc(SCC(=O)Nc3ccc(Oc4ccccc4)cc3)n2Cc2ccco2)c1	none (no result: STEP block, LMPTP inh, Scp1 inh, NadD inh)
Oc1c(Cl)cc(Cl)cc1/C=N/c1nc(-c2ccc(Cl)cc2)cs1	NadD inh 25.0 (no result: rCAG RNA binder)
CC(=O)Oc1cc(C(=O)OCC(=O)N2CCc3ccccc3C2)cc(OC(C)=O)c1OC(C)=O	Scp1 inh 53
O=C(N/N=C/c1c(O)ccc2ccccc12)c1ccc(Br)o1	STEP block 76.7, LMPTP inh 64.3, Scp1 inh 99.2
Cc1ccc(C(=O)C2CCN(CC(=O)NCc3cccs3)CC2)cc1	none (no result: STEP block, LMPTP inh, Scp1 inh, NadD inh)
Cc1ccc(C)c(-n2sc3ccc(F)cc3c2=O)c1	Scp1 inh 70.4
CCOc1ccccc1-c1c2cc(O)c(=O)cc-2oc2cc(O)c(O)cc12	LMPTP inh 66 (no result: rCAG RNA binder)
O=S1(=O)c2ccc(N3CC[C@H](O)C3)cc2O[C@@H]2CCN1C2	none (no result: STEP block, LMPTP inh, Scp1 inh, NadD inh)
C[C@@H]1CCN(C2CC2)S(=O)(=O)c2ccc(N3CC[C@H](N(C)C)C3)cc2O1	none (no result: STEP block, LMPTP inh, Scp1 inh, NadD inh)
CCN(CC(=O)Nc1c(F)cccc1F)C(=O)/C=C/c1ccc2ccccc2n1	STEP block 41.7, LMPTP inh 71.0, Scp1 inh 85.9
COc1ccccc1-c1cc(-c2ccccc2)nc(SC(C(N)=O)c2ccccc2)c1C#N (stereo not drawn)	NadD inh 35.8
Cc1ccc(-c2nc(NCCN3CCOCC3)c3ccccc3n2)cc1	LMPTP inh 50
CCOC(=O)[C@@]12CCC3=C1N(CCC3)C(=O)[C@H](CC(=O)NCCc1ccccc1OC)C2	none (no result: STEP block, LMPTP inh, Scp1 inh, NadD inh)
C#CCOCCOCCOCCNc1nc(N2CCN(C(=O)CCCCCCCCCCNC(=O)[C@H]([C@@H](C)CC)n3cc(CCCCN=C(N)N)nn3)CC2)nc(N2CCN(C(=O)CCCCCCCCCCNC(=O)[C@@H]([C@H](C)O)n3cc(C)nn3)CC2)n1	NadD inh 39.8 (no result: rCAG RNA binder)
O=C(CSc1nc2nc(-c3cccs3)cc(C(F)(F)F)c2c(=O)[nH]1)Nc1ccc(F)c(F)c1	rCAG RNA binder 67.6
CN(CCc1ccccn1)C(=O)c1ccc2c(c1)ncn2C1CCCCC1	none (no result: STEP block, LMPTP inh, Scp1 inh, NadD inh)
CC(=O)c1cccc(OCC(=O)N(C)CC(=O)NCc2ccco2)c1	Scp1 inh 81.3
Cc1nnc(N2C(=O)C(O)=C(C(=O)c3ccco3)C2c2cccc([N+](=O)[O-])c2)s1 (stereo not drawn)	none
Cc1ccc(-n2c(SCC(=O)C(C)(C)C)nnc2-c2cccc(C)c2)cc1	none (no result: STEP block, LMPTP inh, Scp1 inh, NadD inh)
COc1ccc(C2=Nn3c(nnc3C3CCCCC3)SC2)cc1	none (no result: STEP block, LMPTP inh, Scp1 inh, NadD inh)
COc1ccc(S(=O)(=O)NCc2cccs2)cc1	STEP block 55.1, Scp1 inh 58.9
Cc1c2c(=O)n(-c3nc4ccccc4s3)nc-2cc(O)n1Cc1ccccc1	NadD inh 42.2 (no result: rCAG RNA binder)
CCCCCCCCN1C(=O)[C@@H](CC(=O)NCc2ccccc2)C[C@@]2(C(=O)OC)C1=C[C@H](C(C)C)O[C@@H]2C1CC1	none (no result: STEP block, LMPTP inh, Scp1 inh, NadD inh)
CC(=O)c1sc2nc(-c3ccco3)ccc2c1N	Scp1 inh 79.1
O=C(N/N=C1/C(=O)c2cccc3cccc1c23)c1ccc(Cl)cc1	STEP block 99, LMPTP inh 94, Scp1 inh 95
CC1CCN(C2=NN3C(=N)/C(=C\c4ccc(OC(=O)c5ccco5)cc4)C(=O)N=C3S2)CC1	NadD inh 37.5
Cc1cccc(NC(=O)CNC(=O)Cn2ncc(Cl)c(Cl)c2=O)c1C	Scp1 inh 93.3 (no result: rCAG RNA binder)
N#CC1=C(N)OC2=C(CC/C2=C\c2ccccc2)C1c1ccccc1 (stereo not drawn)	NadD inh 33.0
COC(=O)[C@]12C[C@H](CC(=O)N3CCC(c4ccccc4)CC3)C(=O)N(Cc3ccco3)C1=C[C@H](C(C)C)O[C@@H]2C1CC1	none (no result: STEP block, LMPTP inh, Scp1 inh, NadD inh)
Nc1ccc(Nc2ccccc2)c(S(=O)(=O)O)c1	STEP block 97.3, LMPTP inh 70.3, Scp1 inh 82.7
Cc1ccc2c(c1)C(CS(=O)(=O)NCCc1ccccc1)NC2 (stereo not drawn)	none (no result: STEP block, LMPTP inh, Scp1 inh, NadD inh)
C[C@H](O)[C@@H]1CN2CCc3c([nH]c4c(-c5ccc6c(c5)OCO6)cccc34)[C@@H]2C[C@@H]1N(C)C(=O)c1ccco1	none (no result: STEP block, LMPTP inh, Scp1 inh, NadD inh)
CCNC(=S)NNC(=O)CSc1nnc(SCc2cccc3ccccc23)s1	none (no result: STEP block, LMPTP inh, Scp1 inh, NadD inh)
O=C(CSc1nnc(-c2cccs2)n1Cc1ccco1)Nc1ccc(Oc2ccccc2)cc1	none (no result: STEP block, LMPTP inh, Scp1 inh, NadD inh)
COC(=O)[C@]12C[C@H](CC(=O)N3CCN(C(=O)c4ccco4)CC3)C(=O)N(CCc3ccc(OC)c(OC)c3)C1=C[C@H](C1CCCC1)O[C@@H]2C	none (no result: STEP block, LMPTP inh, Scp1 inh, NadD inh)
O=C(O)C1Nc2ccc(Br)cc2C2C=CCC12 (stereo not drawn)	STEP block 94.5, LMPTP inh 83.7, Scp1 inh 69.2, NadD inh 31.5 (no result: rCAG RNA binder)
CCc1nnc(NS(=O)(=O)c2ccc(NC(=O)COc3ccc4ccccc4c3)cc2)s1	none
CC(Cl)C(=O)N1CCC(C(=O)NC2CCCc3ccccc32)CC1 (stereo not drawn)	none (no result: STEP block, LMPTP inh, Scp1 inh, NadD inh)
C/C(CC(=O)Nc1ccc(Cl)c(Cl)c1)=N\NC(=O)Cc1ccccc1	none
Cc1csc2c(N3CCN(C(=O)Nc4ccccc4)CC3)ncnc12	none
O=C(O)c1cc(-c2ccco2)nc2ccc(Br)cc12	STEP block 65.5!, Scp1 inh 79.5!
CC1C(=O)N(Cc2cn(Cc3ccco3)nn2)CCS(=O)(=O)N1Cc1ccc(-c2cccnc2)cc1 (stereo not drawn)	LMPTP inh 53.7 (no result: Scp1 inh)
Cn1ccnc1CN1CCC[C@]2(CC[C@H](CCC#N)O2)C1	none (no result: STEP block, LMPTP inh, Scp1 inh, NadD inh)
CC1CCCC(C)N1C(=O)Cn1cc(/C=C2/C(=O)Nc3ccccc32)c2ccccc21 (stereo not drawn)	NadD inh 34.0 (no result: rCAG RNA binder)
COC(=O)[C@]12C[C@H](CC(=O)NCc3ccc(OC)c(OC)c3)C(=O)N(Cc3ccc(Cl)cc3Cl)C1=C[C@H](C1CCCC1)O[C@@H]2C	none (no result: STEP block, LMPTP inh, Scp1 inh, NadD inh)
N#C/C(=C/c1ccc(-c2ccccc2)o1)c1nc(-c2cccs2)cs1	none
O=C(N/N=C\c1c(O)ccc2ccccc12)c1ccc(O)cc1	none
COCCCN1C(=O)[C@H](CC(=O)NCc2cccc(C(F)(F)F)c2)[C@]2(C(=O)OC)CCCCC=C12	none (no result: STEP block, LMPTP inh, Scp1 inh, NadD inh)
O=c1oc2ccccc2n1CCn1c2ccccc2c2nc3ccccc3nc21	LMPTP inh 73.0
COC(=O)C1CN(CCO)CCS(=O)(=O)N1Cc1cn(Cc2ccc(C)cc2)nn1 (stereo not drawn)	none (no result: STEP block, LMPTP inh, Scp1 inh, NadD inh)
Cc1cccc(C(=O)N2CCc3cc(-c4nc(NC(=O)CN5CCCC5)sc4C)ccc32)c1	none
